High-throughput results from PubChem BioAssay.
L major viab – inhibitors of Leishmania major promastigote growth; inhibition, % at 10 µM; 200,000 tested, 9% active; Leishmania major promastigotes, resazurin fluorescence viability; in the data active = inhibition above about 50%;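 note: promastigotes grown with compound for 44 hours at 28 °C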
WT yeast gro inh – growth inhibition of WT yeast, mitochondrial fusion screen; mitochondrial fusion phenotypic screen, WT strain; inhibition, % at 10 µM; 190,000 tested, 2.1% active; AID 1362; in the data active = inhibition above about 58%; tested in S. cerevisiae
PMI activator – increases human mannose-6-phosphate isomerase activity. P34949. purified human PMI, coupled resazurin fluorescence, 20 min; stronger effect = higher value; 1 = vehicle control, 0 substrate-free wells. activation factor at 20 µM. 190,000 tested, 0.005% active;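 active = activation factor of 2 or more at 20 µM, relative to plate controls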
Target sequence (P34949 whole entry, looked up): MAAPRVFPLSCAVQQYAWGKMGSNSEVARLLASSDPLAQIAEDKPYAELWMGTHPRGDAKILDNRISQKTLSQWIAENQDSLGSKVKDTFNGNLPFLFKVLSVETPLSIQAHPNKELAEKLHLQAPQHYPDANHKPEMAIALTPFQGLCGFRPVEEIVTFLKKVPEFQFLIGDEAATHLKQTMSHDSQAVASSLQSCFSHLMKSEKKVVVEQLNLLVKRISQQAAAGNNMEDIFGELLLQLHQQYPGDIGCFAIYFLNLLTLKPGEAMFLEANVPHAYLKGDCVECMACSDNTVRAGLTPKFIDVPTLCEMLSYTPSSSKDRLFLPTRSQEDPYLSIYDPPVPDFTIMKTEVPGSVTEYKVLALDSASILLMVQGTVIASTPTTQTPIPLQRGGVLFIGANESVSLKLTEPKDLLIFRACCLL
Diaphorase act – counter-screen for diaphorase-based assays: diaphorase activators and chemical reducers | Diaphorase/resazurin coupled assay, resorufin fluorescence, 16 min; stronger effect = higher value; 1 = vehicle wells, 0 = NADH-free wells | activation factor at 20 µM | 190,000 tested, 0.005% active;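 active = diaphorase activity raised at least twofold by the compound at 20 µM; inactive = activation factor below 2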
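Assay system: bacterial diaphorase enzyme (C. kluyveri) / Input: enzyme 0.07 U/mL final / Medium: 50 mM HEPES pH 7.4 with 4.542 mM MgCl2, 0.005% Tween 20 / Doses: single compound dose of 20 µM, 1% DMSO final / Incubation: 16 min enzyme reaction, ambient temperature / Signal: fluorescence, excitation 544 nm and emission 590 nm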
PMI act satM6P – PMI (human) activation, high substrate; P34949; coupled PMI enzyme assay, resazurin fluorescence, 20 min; stronger effect = higher value; 1 = untreated enzyme, 0 = substrate-free blank; activation factor at 20 µM; 190,000 tested, 0.34% active;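 active = activation factor of 2 or more at 20 µM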
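test system = human PMI in coupled enzyme assay | medium = HEPES-buffered pH 7.4 with magnesium and detergent | also added = 1.0 mM mannose-6-phosphate substrate with 0.22 mM NADP+ | compound = 20 µM single dose | times = 20 min incubation at room temperature | measured by = resorufin fluorescence (Ex 544/Em 590 nm) from resazurin via diaphorase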
Numbers stand for hits. An excerpt weighted towards active compounds, which were near 10% of everything screened.

O=C(N/N=C/c1ccc(-c2cccc([N+](=O)[O-])c2)o1)c1ccccc1O was read as L major viab 93, WT yeast gro inh inactive, PMI activator inactive, Diaphorase act inactive and PMI act satM6P inactive.
For CCC(C)N=C1Sc2nc3ccc(C)cc3cc2CN1CCOC (stereo not drawn) the results were L major viab inactive, WT yeast gro inh inactive, PMI activator inactive, Diaphorase act inactive and PMI act satM6P inactive.
`CC(C)C(OC(=O)c1oc2ccccc2c1CSC1CCCCC1)C(=O)NC(N)=O` (stereo not drawn) gave L major viab inactive, WT yeast gro inh inactive, PMI activator inactive, Diaphorase act inactive and PMI act satM6P inactive.
For CCOC(=O)C1CCN(CC(O)COc2ccc(C(=O)CC)cc2)CC1 (stereo not drawn) the results were L major viab 93.7, WT yeast gro inh inactive, PMI activator inactive, Diaphorase act inactive and PMI act satM6P inactive.
COc1ccc(-c2csc(NC(=O)CSc3nc(C)cs3)n2)cc1 was read as L major viab inactive and WT yeast gro inh inactive.
`COc1cc(C=Nc2cccc(C)c2)c(O)c([N+](=O)[O-])c1` gave L major viab 67.6, WT yeast gro inh inactive, PMI activator inactive, Diaphorase act inactive and PMI act satM6P inactive.
OC(COC(c1ccccc1)c1ccccc1)CN1CCCCC1 (stereo not drawn) was read as L major viab 99.2, WT yeast gro inh inactive, PMI activator inactive, Diaphorase act inactive and PMI act satM6P inactive.
For COc1ccc(C(=O)N/C(=C\c2ccc3c(c2)OCO3)C(=O)Nc2ccc(C(=O)O)cc2)cc1 the results were L major viab inactive, WT yeast gro inh inactive, PMI activator inactive, Diaphorase act inactive and PMI act satM6P inactive.
For O=C1c2cccc3cccc(c23)C(=O)N1CCCc1n[nH]c(=S)n1-c1ccccc1 the results were L major viab inactive, WT yeast gro inh inactive, PMI activator inactive, Diaphorase act inactive and PMI act satM6P inactive.
COC(=O)c1ccccc1-c1ccc(C(c2c(C)[nH][nH]c2=O)c2c(C)[nH][nH]c2=O)o1 was read as L major viab 100.2 and WT yeast gro inh inactive.
COc1ccc(C(=O)OCC(=O)c2ccc(C3CCCCC3)cc2)cc1 was read as L major viab inactive, WT yeast gro inh inactive, PMI activator inactive, Diaphorase act inactive and PMI act satM6P inactive.
Screening CCN(CC)C(=O)CCCc1c[nH]c2ccccc12 returned L major viab inactive, WT yeast gro inh inactive, PMI activator inactive, Diaphorase act inactive and PMI act satM6P inactive.
COc1cc(CN2CC(=O)N(c3ccc(C)c(C)c3)C2=S)cc(OC)c1OC was read as L major viab 94, WT yeast gro inh inactive, PMI activator inactive, Diaphorase act inactive and PMI act satM6P inactive.
Screening COc1ccccc1NS(=O)(=O)c1cc(NC(=O)c2ccc(Cl)nc2)ccc1Cl returned L major viab inactive, WT yeast gro inh inactive, PMI activator inactive, Diaphorase act inactive and PMI act satM6P inactive.
Screening Cc1cc(C)c2nc(NC3=NCN(CCN4CCOCC4)CN3)nc(C)c2c1 returned PMI activator inactive, Diaphorase act inactive and PMI act satM6P inactive.
CC1Cc2ccccc2N1c1nc(C2CC2)nc2c1nnn2Cc1ccccc1 (stereo not drawn) was read as L major viab inactive, WT yeast gro inh inactive, PMI activator inactive, Diaphorase act inactive and PMI act satM6P inactive.
Cc1cccc2cc(C#N)c(N3CCN(C)CC3)nc12 was read as L major viab inactive, WT yeast gro inh inactive, PMI activator inactive, Diaphorase act inactive and PMI act satM6P inactive.
`COc1ccc(Cn2c(=O)c3c(nc(NCCO)n3C)n(C)c2=O)cc1` gave L major viab inactive, WT yeast gro inh inactive, PMI activator inactive, Diaphorase act inactive and PMI act satM6P inactive.
For O=C(Nc1ncc(Cc2ccc(Cl)cc2Cl)s1)c1ccc([N+](=O)[O-])cc1 the results were L major viab 53, WT yeast gro inh inactive, PMI activator inactive, Diaphorase act inactive and PMI act satM6P inactive.
For OCCN=c1cc(-c2ccccc2)oc2ccc(Cl)cc12 the results were L major viab 84, WT yeast gro inh inactive, PMI activator inactive, Diaphorase act inactive and PMI act satM6P inactive.
For O=C(CCSc1ccccc1)Nc1nccs1 the results were L major viab inactive, WT yeast gro inh inactive, PMI activator inactive, Diaphorase act inactive and PMI act satM6P inactive.
For O=C(CN(C(=O)CSc1nnc(COc2ccccc2)o1)c1ccc(F)cc1)NC1CCCCC1 the results were L major viab 52, WT yeast gro inh inactive, PMI activator inactive, Diaphorase act inactive and PMI act satM6P inactive.
`CCSc1nnc(NC(=O)c2cnccn2)s1` gave PMI activator inactive, Diaphorase act inactive and PMI act satM6P inactive.
COc1cc(/C=N/Nc2nc3ccccc3[nH]2)cc(OC)c1O was read as L major viab inactive, WT yeast gro inh inactive, PMI activator inactive, Diaphorase act inactive and PMI act satM6P inactive.
CCOC(=O)C1=C(O)C(=O)N(Cc2cccnc2)C1c1ccc(OC)cc1 (stereo not drawn) was read as L major viab inactive, WT yeast gro inh inactive, PMI activator inactive, Diaphorase act inactive and PMI act satM6P inactive.
For Cc1cc(NC(=O)CSc2ncccc2C(=O)O)no1 the results were L major viab inactive, WT yeast gro inh inactive, PMI activator inactive, Diaphorase act inactive and PMI act satM6P inactive.
`Cc1ccc(OCC(=O)Nc2ccc(C)c(S(=O)(=O)N3CCCCCC3)c2)c([N+](=O)[O-])n1` gave L major viab 63.5, WT yeast gro inh inactive, PMI activator inactive, Diaphorase act inactive and PMI act satM6P inactive.
O=C(CCN1CCc2ccccc2C(c2ccccc2)C1)c1ccc2c(c1)OCCO2 (stereo not drawn) was read as L major viab 100, WT yeast gro inh inactive, PMI activator inactive, Diaphorase act inactive and PMI act satM6P inactive.
COc1cc(OC)c(/C=N/n2c(C)nnc2C)c(OC)c1 was read as L major viab inactive, WT yeast gro inh inactive, PMI activator inactive, Diaphorase act inactive and PMI act satM6P inactive.
`Cn1c(-c2c(N)n(CCCc3ccccc3)c3nc4ccccc4nc23)nc2ccccc21` gave L major viab 98, WT yeast gro inh inactive, PMI activator inactive, Diaphorase act inactive and PMI act satM6P inactive.
CNC(=O)c1ccc(-c2ccc(Cl)c(Cl)c2)s1 was read as L major viab 56, WT yeast gro inh inactive, PMI activator inactive, Diaphorase act inactive and PMI act satM6P inactive.
Screening Fc1ccc(-n2cc(CNCCc3cccnc3)c(-c3ccccc3Cl)n2)cc1 returned L major viab 57, WT yeast gro inh inactive, PMI activator inactive, Diaphorase act inactive and PMI act satM6P inactive.
